# Measured values published in paper PMC12827892 (Acta Pharmaceutica Sinica. B, 2025).
# pIC50: −log10 of the molar value. Like-named read-outs stand apart in the source and are kept apart here.
# Columns and labels:
# SARS-CoV-2 [1] = assay: SARS-CoV-2 replication in hACE2-HeLa cells; format: cell-based; conditions: 10 μmol/L
# [2] = test system: panel of over 300 wild-type human kinases; assay: KINOMEscan kinase selectivity profile; format: binding; conditions: 1 μmol/L
# SARS-CoV-2 [3] = format: cell-based; conditions: 4 μmol/L
# [4] = test system: phosphorylation levels of RIPK1 Ser166; format: cell-based; conditions: mouse airway organoids
# [5] = test system: expression levels of ACE2; format: cell-based; conditions: mouse airway organoids
# cytokine secretion = format: cell-based, mouse; conditions: single agent
# [6] = Pharmacokinetic studies in mice; format: in vivo, male ICR mice
# In short: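 Test compound was formulated in 10% (v/v) dimethylacetamide and 10% (w/v) Solutol HS 15 in normal saline. It was given to male ICR mice by tail-vein iv (1 mpk) or ip (10 mpk). Plasma from centrifuged whole blood was diluted in acetonitrile with internal standard. Brain was taken into PBS/acetonitrile (1:8) with internal standard and homogenised (30 Hz, 10 min). Samples were centrifuged (4 °C, 14,000 rpm, 10 min) and analysed by LC-MS/MS.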
# SARS-CoV-2 [7] = format: in vivo, K18-hACE2 transgenic mice; conditions: ip, BID; for Weight loss in infected mice: five days; for SARS-CoV-2 viral loads in the lungs: Day 6, RT-PCR and IHC
# SARS-CoV-2 Nsp3^179−1329 = SARS-CoV-2 Nsp3^179−1329 (Severe acute respiratory syndrome coronavirus 2, UniProt P0DTD1); assay: Nsp3 DUB activity, Rho-110 cleavage assay; format: biochemical
# Nsp3179-1329 proteins = Nsp3179-1329 proteins (Severe acute respiratory syndrome coronavirus 2, UniProt P0DTD1); parameters: species or system SARS-CoV-2; conditions: incubation with compound, SEC
# [8] = Stability in mouse liver microsomes; format: in vitro ADME; conditions: compared to 2
# USP7 = USP7 (Homo sapiens, UniProt Q93009); assay: DUB enzymatic assay; format: biochemical; conditions: 10 μmol/L
# USP8 = biological target: T1, USP8 (Homo sapiens, UniProt P40818); assay: DUB enzymatic assay; format: biochemical; conditions: 10 μmol/L
# T1 sequence (P40818 1-1118): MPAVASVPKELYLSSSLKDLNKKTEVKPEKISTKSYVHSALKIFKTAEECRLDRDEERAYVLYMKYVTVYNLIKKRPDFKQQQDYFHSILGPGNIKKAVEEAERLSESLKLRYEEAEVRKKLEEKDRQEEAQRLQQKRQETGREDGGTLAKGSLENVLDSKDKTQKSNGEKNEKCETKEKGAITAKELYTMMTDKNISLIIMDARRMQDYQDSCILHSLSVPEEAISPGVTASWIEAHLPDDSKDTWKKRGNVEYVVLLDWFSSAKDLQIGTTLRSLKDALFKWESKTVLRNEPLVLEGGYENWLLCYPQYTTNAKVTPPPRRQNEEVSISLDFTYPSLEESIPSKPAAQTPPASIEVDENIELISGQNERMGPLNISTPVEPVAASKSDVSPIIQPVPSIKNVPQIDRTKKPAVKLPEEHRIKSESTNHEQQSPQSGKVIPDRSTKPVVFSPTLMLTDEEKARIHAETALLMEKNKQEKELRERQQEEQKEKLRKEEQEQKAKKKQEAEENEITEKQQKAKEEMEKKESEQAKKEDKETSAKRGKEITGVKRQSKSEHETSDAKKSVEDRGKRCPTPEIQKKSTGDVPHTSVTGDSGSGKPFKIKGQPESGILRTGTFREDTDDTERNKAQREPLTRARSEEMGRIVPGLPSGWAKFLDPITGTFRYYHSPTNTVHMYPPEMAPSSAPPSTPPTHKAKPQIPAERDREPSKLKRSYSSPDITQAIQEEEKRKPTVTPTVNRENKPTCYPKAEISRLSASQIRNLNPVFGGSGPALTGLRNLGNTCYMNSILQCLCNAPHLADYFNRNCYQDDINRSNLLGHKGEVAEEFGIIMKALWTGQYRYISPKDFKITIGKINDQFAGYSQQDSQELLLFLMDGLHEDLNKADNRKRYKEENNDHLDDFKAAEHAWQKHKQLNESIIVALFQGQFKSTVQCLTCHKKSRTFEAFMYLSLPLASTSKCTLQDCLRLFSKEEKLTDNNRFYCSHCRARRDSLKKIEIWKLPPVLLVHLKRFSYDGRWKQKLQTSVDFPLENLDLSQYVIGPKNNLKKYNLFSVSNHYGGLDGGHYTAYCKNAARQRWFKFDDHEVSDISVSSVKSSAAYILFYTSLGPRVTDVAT
# USP14 = USP14 (Homo sapiens, UniProt P54578); assay: DUB enzymatic assay; format: biochemical; conditions: 10 μmol/L
# UCHL1 = biological target: T2, UCHL1 (Homo sapiens, UniProt P09936); assay: DUB enzymatic assay; format: biochemical; conditions: 10 μmol/L
# T2 sequence (P09936 1-223): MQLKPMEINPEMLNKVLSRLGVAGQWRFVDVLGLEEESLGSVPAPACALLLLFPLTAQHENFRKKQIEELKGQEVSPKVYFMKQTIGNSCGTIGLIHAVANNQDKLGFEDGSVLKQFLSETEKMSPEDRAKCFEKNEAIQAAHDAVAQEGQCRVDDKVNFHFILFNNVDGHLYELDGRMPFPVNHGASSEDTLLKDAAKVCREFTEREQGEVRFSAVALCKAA
# OTULIN = OTULIN (Homo sapiens, UniProt Q96BN8); assay: DUB enzymatic assay; format: biochemical; conditions: 10 μmol/L
# OTUB1 = OTUB1 (Homo sapiens, UniProt Q96FW1); assay: DUB enzymatic assay; format: biochemical; conditions: 10 μmol/L
# OC43 = format: cell-based, HCoV-OC43; conditions: Huh7 hepatocytes, 0.1 MOI
# 229E = format: cell-based, HCoV-229E
# Sequence of OTULIN (Q96BN8 whole entry, species assumed): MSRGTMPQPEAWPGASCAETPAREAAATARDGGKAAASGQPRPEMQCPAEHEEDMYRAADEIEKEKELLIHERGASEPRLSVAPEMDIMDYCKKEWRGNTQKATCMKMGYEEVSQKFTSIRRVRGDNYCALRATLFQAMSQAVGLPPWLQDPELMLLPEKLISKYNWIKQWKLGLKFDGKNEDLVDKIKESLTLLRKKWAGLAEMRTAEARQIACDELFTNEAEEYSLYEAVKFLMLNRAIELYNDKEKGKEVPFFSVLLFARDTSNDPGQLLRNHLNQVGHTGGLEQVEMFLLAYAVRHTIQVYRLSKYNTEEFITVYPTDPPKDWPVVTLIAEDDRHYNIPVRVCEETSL
# Sequence of USP7 (Q93009 whole entry, species assumed): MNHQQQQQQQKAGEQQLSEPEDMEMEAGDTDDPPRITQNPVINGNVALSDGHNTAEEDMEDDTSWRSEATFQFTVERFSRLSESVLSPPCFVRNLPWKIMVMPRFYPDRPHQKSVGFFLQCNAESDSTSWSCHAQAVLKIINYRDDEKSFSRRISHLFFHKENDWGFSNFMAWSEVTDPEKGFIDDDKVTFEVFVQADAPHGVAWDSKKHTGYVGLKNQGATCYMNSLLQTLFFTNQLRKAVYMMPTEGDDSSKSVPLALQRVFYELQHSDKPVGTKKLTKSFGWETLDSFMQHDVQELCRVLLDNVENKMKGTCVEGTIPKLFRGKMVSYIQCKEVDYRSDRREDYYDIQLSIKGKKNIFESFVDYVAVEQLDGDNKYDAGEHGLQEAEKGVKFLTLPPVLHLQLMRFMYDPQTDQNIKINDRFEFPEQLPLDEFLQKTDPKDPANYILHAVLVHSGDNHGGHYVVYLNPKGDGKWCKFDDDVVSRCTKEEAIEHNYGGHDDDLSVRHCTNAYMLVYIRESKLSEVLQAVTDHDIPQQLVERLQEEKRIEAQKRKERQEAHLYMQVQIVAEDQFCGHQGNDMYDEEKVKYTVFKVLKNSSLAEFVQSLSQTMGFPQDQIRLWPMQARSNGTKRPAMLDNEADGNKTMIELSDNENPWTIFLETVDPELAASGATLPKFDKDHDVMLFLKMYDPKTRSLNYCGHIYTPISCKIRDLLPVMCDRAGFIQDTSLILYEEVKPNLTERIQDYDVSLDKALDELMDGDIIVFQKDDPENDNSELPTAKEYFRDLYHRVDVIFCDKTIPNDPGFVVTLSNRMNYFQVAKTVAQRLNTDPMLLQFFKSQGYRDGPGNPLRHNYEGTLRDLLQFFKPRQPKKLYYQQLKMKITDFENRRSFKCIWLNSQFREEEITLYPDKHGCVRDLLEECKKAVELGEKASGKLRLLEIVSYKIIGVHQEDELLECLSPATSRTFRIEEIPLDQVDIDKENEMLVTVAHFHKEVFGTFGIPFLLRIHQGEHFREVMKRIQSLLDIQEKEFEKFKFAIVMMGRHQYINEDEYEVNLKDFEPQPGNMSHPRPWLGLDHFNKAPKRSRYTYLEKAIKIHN
# Sequence of OTUB1 (Q96FW1 whole entry, species assumed): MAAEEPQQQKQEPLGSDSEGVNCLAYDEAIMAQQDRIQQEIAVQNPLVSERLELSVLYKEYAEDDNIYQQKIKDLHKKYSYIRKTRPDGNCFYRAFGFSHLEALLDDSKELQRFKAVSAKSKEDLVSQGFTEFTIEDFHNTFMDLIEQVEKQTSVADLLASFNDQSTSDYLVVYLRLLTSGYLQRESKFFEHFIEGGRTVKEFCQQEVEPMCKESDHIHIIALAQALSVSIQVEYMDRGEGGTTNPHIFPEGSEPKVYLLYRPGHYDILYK
# Sequence of USP14 (P54578 whole entry, species assumed): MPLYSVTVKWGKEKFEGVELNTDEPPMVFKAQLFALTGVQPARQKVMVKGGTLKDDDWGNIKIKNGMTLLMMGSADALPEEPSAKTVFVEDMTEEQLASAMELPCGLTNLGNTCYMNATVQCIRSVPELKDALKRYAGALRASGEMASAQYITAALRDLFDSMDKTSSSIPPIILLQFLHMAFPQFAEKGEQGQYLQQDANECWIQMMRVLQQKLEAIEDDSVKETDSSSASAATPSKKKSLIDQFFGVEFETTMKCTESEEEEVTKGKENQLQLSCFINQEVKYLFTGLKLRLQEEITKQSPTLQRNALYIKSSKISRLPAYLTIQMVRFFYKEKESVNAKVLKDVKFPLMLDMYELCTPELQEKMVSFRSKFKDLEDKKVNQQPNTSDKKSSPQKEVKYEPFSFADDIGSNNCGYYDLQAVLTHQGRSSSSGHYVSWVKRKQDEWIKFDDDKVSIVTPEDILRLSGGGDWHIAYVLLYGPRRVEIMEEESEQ
structure (smiles),measurement,setting,value
"CN1C(=O)[C@@H](NC(=O)c2nnc(Cc3ccccc3)[nH]2)COc2cccnc21 [DNL758, reference compound]",Effects against SARS-CoV-2 in ACE2-HeLa cells,SARS-CoV-2 [1],neither QY1892 nor DNL758 exhibited detectable effects
"[2H]c1c([2H])c([C@]2([2H])CCCN2C(=O)C(C)(C)Oc2ccc3cn[nH]c3c2)c([2H])c([2H])c1C([2H])([2H])[2H] [QY1892, (S)-2-((1H-Indazol-6-yl)oxy)-2-methyl-1-(2-(4-(methyl-d3)phenyl-2,3,5,6-d4)pyrrolidin-1-yl-2-d)propan-1-one]",Kinase selectivity across the kinome,[2],no significant off-target activity observed across the kinome
same,Effects against SARS-CoV-2 in ACE2-HeLa cells,SARS-CoV-2 [1],neither QY1892 nor DNL758 exhibited detectable effects
same,Viral replication in mouse airway organoids,SARS-CoV-2 [3],effectively suppressed the viral replication
same,Phosphorylation levels of RIPK1 Ser166 following viral infection,[4],significantly reduced
same,Expression levels of ACE2,[5],significantly reduced
same,Cytokine secretion from the organoids upon viral infection,cytokine secretion,significantly more effective than SHY1643
same,Brain distribution post-administration,[6],significant brain distribution
same,Weight loss in infected mice,SARS-CoV-2 [7]; 5 mpk,significantly slowed the weight loss
same,SARS-CoV-2 viral loads in the lungs,SARS-CoV-2 [7]; 5 mpk,effectively reduced viral loads in the lungs
"C[C@H](c1cccc2ccccc12)N1CCC(C(=O)NCc2cccc(-c3cn(Cc4nnc5c(F)cccn45)nn3)c2)CC1 [SHY1643, (R)-N-(3-(1-((8-Fluoro-[1,2,4]triazolo[4,3-a]pyridin-3-yl)methyl)-1H-1,2,3-triazol-4-yl)benzyl)-1-(1-(naphthalen-1-yl)ethyl)piperidine-4-carboxamide]",pIC50,SARS-CoV-2 Nsp3^179−1329,7.55
same,Dimerization of Nsp3 protein,Nsp3179-1329 proteins,could induce dimerization of Nsp3 protein
same,Metabolic stability in mouse microsomes,[8],markedly improved metabolic stability compared to 2
same,Inhibitory effect on USP7,USP7,no significant inhibitory effects
same,Inhibitory effect on USP8,USP8,no significant inhibitory effects
same,Inhibitory effect on USP14,USP14,no significant inhibitory effects
same,Inhibitory effect on UCHL1,UCHL1,no significant inhibitory effects
same,Inhibitory effect on OTULIN,OTULIN,no significant inhibitory effects
same,Inhibitory effect on OTUB1,OTUB1,no significant inhibitory effects
same,Antiviral activity against OC43,OC43,robust antiviral activity
same,Antiviral activity against 229E,229E,robust antiviral activity
same,Phosphorylation levels of RIPK1 Ser166 following viral infection,[4],did not affect
same,Expression levels of ACE2,[5],did not affect
same,Weight loss in infected mice,SARS-CoV-2 [7]; 10 mpk,significantly slowed the weight loss
same,SARS-CoV-2 viral loads in the lungs,SARS-CoV-2 [7]; 10 mpk,effectively reduced viral loads in the lungs
